Measurements as given in ChEMBL document CHEMBL3108746, “Novel symmetrical ureas as modulators of protein arginine methyl transferases” (Bioorg Med Chem, 2013).
Activity calls are given as the source filed them. The calls are words filed in the database; no cut-off is given here.

Experiments:
[1] = test system: VCaP; assay: Cytotoxicity against human VCaP cells after 7 days by Alamar blue staining method; assay type: functional, cell-based
In short: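 VCaP cells seeded at 16,000 cells/well in phenol-red DMEM with 10% cFCS. After 1 day, treated with 0.1 nM R1881 plus a range of compound concentrations. Cell number read 7 days later by Alamar Blue staining on a luminometer.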

[2] = test system: LAPC4; assay: Cytotoxicity against human LAPC4 cells after 7 days by Alamar blue staining method; assay type: functional, cell-based; settings: for IC50: LAPC4, 168 h
In short: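 LAPC-4 cells seeded at 4000 cells/well in medium with 2 mM L-glutamine. After 1 day, treated with 1 nM R1881 plus a range of compound concentrations. Cell number read 7 days later by Alamar Blue staining on a luminometer.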

[3] = biological target: Protein arginine N-methyltransferase 5 (Homo sapiens) (UniProt O14744); assay: Residual activity of recombinant human PRMT5 expressed in Sf9 cells using histone H4 peptide as substrate at 100 uM by chemiluminescence assay
Sequence of Protein arginine N-methyltransferase 5 (Homo sapiens) (O14744 whole entry): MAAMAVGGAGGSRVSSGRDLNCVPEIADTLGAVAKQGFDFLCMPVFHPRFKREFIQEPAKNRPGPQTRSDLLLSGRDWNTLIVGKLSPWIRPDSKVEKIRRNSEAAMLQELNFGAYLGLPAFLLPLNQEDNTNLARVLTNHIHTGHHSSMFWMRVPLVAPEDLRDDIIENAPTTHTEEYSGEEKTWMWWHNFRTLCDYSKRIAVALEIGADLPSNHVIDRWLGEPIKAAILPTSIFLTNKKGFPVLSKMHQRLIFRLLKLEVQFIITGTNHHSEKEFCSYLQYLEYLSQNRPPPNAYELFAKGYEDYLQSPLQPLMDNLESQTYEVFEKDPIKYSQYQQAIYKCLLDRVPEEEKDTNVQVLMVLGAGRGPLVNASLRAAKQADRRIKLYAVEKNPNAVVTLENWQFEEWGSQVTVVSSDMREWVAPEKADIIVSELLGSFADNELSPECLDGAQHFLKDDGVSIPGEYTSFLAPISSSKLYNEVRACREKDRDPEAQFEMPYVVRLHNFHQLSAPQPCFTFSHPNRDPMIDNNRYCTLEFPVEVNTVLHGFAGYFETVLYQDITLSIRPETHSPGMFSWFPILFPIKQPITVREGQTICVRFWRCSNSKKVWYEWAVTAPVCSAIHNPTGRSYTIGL

[4] = biological target: T1, Protein arginine N-methyltransferase 1 (Homo sapiens, UniProt Q99873); assay: Inhibition of recombinant human PRMT1 expressed in Escherichia coli using histone H4 peptide as substrate by chemiluminescence assay
Target sequence in this assay (Q99873 whole entry): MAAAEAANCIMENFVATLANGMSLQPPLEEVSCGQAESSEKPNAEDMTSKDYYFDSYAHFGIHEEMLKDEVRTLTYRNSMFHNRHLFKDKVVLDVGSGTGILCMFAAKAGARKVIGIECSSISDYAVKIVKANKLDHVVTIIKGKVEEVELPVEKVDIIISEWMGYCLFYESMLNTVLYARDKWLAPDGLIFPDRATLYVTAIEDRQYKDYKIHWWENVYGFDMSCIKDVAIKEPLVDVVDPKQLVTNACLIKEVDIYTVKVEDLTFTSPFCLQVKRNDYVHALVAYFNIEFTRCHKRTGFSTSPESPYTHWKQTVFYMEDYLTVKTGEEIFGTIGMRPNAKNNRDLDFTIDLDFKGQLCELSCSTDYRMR

[5] = test system: VCaP; assay: Inhibition of PRMT1 gene expression in androgen-stimulated human VCaP cells by RT-PCR analysis; assay type: functional, cell-based
In short: (§1)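 VCaP cells treated with androgen alone or with increasing compound concentrations. Transcript levels measured by real-time PCR with gene-specific fluorogenic probes and normalized to human cyclophilin A. Values are means of independent triplicates.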

[6] = biological target: T1, Protein arginine N-methyltransferase 1; assay: Inhibition of PRMT1-mediated KLK2 gene expression in R1881-stimulated human VCaP cells at 1.56 to 100 uM by RT-PCR analysis; assay type: cell-based; in short: as §1
Target sequence in this assay (Q99873 whole entry, looked up): as the sequence (Q99873 whole entry) above

[7] = biological target: T1, Protein arginine N-methyltransferase 1; assay: Inhibition of PRMT1-mediated TMPRSS2 gene expression in R1881-stimulated human VCaP cells by RT-PCR analysis; assay type: cell-based; in short: as §1
Target sequence in this assay (Q99873 whole entry, looked up): as the sequence (Q99873 whole entry) above

[8] = biological target: T1, Protein arginine N-methyltransferase 1; assay: Inhibition of PRMT1-mediated FKBP5 gene expression in R1881-stimulated human VCaP cells by RT-PCR analysis; assay type: cell-based; in short: as §1
Target sequence in this assay (Q99873 whole entry, looked up): as the sequence (Q99873 whole entry) above

[9] = test system: VCaP; assay: Inhibition of AR gene expression in R1881-stimulated human VCaP cells at 1.56 to 100 uM by RT-PCR analysis; assay type: functional, cell-based; in short: as §1
[10] = biological target: Protein arginine N-methyltransferase 5 (Homo sapiens) (UniProt O14744); assay: Inhibition of recombinant human PRMT5 expressed in Sf9 cells using histone H4 peptide as substrate by chemiluminescence assay
In short: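 Purified recombinant human PRMT5 (Sf9-expressed) incubated 1 h with S-adenosylmethionine in 1× TBS pH 8.0 with 0.05% Tween20, on wells precoated with histone H4 peptide. Compounds came from 25 mM DMSO stocks diluted in water. Detection used a primary antibody to symmetric-dimethyl R3 of H4 (1 h), then HRP secondary and chemiluminescence. Mean of duplicates with SD.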

Row | Compound | residual activity [3] [%] | Activity [1] | Activity [2] | also measured
1 | O=C(O)/C=C/c1cccc(NC(=O)Nc2cccc(/C=C/C(=O)O)c2)c1 | 92.3 | inactive | inactive | 
2 | O=C(Nc1ccc2c(O)cc(S(=O)(=O)O)cc2c1)Nc1ccc2c(O)cc(S(=O)(=O)O)cc2c1 |  | inactive | inactive | 
3 | COc1ccc2c3c(cccc13)C(=O)N(C)C2=O | 46.2 | inactive | inactive | IC50 [4]: 16.3 µM
4 | O=C(Nc1ccc2ccc(S(=O)(=O)Nc3ccc4c(c3)OCCO4)cc2c1)Nc1ccc2ccc(S(=O)(=O)Nc3ccc4c(c3)OCCO4)cc2c1 | 71.8 |  |  | IC50 [2]: 1.5 µM
5 | O=C(O)CCCCCNC(=O)NCCCCCC(=O)O | 46.2 | inactive | inactive | inhibition [5]: inactive; inhibition [6]: inactive; inhibition [7]: Dose-dependent effect; inhibition [8]: Dose-dependent effect; inhibition [9]: inactive; IC50 [4]: 6.1 µM
6 | O=C(O)/C=C/c1cccc(N2CCCN(c3cccc(/C=C/C(=O)O)n3)C2=O)n1 | 48.7 | inactive | inactive | 
7 | O=C(NCc1cccc(C(=O)O)c1)NCc1cccc(C(=O)O)c1 | 56.4 | inactive | inactive | 
8 | O=C(NCCc1cccc(C(=O)O)c1)NCCc1cccc(C(=O)O)c1 | 15.4 | inactive | inactive | inhibition [10]: Active
9 | O=C(Nc1ccc2ccc(S(=O)(=O)Nc3ccc(Oc4ccccc4)cc3)cc2c1)Nc1ccc2ccc(S(=O)(=O)Nc3ccc(Oc4ccccc4)cc3)cc2c1 | 38.5 |  |  | IC50 [2]: 8.6 µM

Continued, in another order:

Row | residual activity [3] [%] | Compound | Activity [1] | Activity [2] | also measured
10 | 35.9 | O=C(O)/C=C/c1ccc(N2CCN(c3ccc(/C=C/C(=O)O)cc3)C2=O)cc1 | inactive | inactive | 
11 | 74.4 | O=C(O)/C=C/c1cccc(N2CCCN(c3cccc(/C=C/C(=O)O)c3)C2=O)c1 | inactive | inactive | 
12 | 61.5 | O=C(O)/C=C/c1cccc(N2CCN(c3cccc(/C=C/C(=O)O)c3)C2=O)c1 | inactive | inactive | 
13 | 10.3 | O=C(O)/C=C/c1cccc(N2CCN(c3cccc(/C=C/C(=O)O)n3)C2=O)n1 | inactive | inactive | inhibition [10]: Active
14 | 56.4 | O=C(O)/C=C/c1ccc(N2CCCN(c3ccc(/C=C/C(=O)O)cc3)C2=O)cc1 | inactive | inactive | 
